# Assay results published in paper PMC7424737 (ACS Omega, 2020).
# What was measured:
# [1] = test system: TMV; experiment: Anti-TMV curative activity in vivo, half-leaf method; parameters: species or system tobacco mosaic virus; conditions: against TMV in vivo at 500 mg/L (500 μg/mL); average of three replicates ± SD
# In short: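 Five-leaf-stage tobacco plants were dusted with emery and rub-inoculated with TMV. After 0.5 h the emery was rinsed off with water and the leaves left to dry. Test compound solution went on the left half-leaf and blank solution on the right. Lesions were counted per half 3–4 days later, and inhibition (%) was calculated from treated versus blank counts. Three repeats; ribavirin positive control.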
# [2] = test system: TMV; experiment: Anti-TMV inactivation; assay type: in vivo; conditions: Tobacco mosaic virus, read-out: EC50 of inactivation effect activity
# In short: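 TMV was mixed with test compound for 0.5 h. The mixture was rubbed onto the right half-leaf of tobacco plants, and the left half received the same virus dose alone. Lesions were counted 3–4 days later. Inhibition (%) was calculated from lesion numbers versus the blank-control half. Three repeats; ribavirin positive control.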
# [3] = molecular target: T1, TMV-coat protein (TMV-CP) (Tobacco mosaic virus, UniProt P69687); experiment: Microscale thermophoresis; assay type: binding
# T1 sequence (P69687 2-159 limits assumed): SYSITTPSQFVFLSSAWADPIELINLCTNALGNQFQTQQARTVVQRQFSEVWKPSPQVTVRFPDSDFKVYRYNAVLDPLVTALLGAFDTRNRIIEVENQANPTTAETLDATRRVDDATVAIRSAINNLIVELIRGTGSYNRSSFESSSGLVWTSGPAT
# In short: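 Test compound binding to TMV coat protein was measured by microscale thermophoresis to give a dissociation constant (Kd). Ningnanmycin and ribavirin served as positive controls. Each test was repeated three times.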
smiles,measurement,setting,value
NC(=O)c1ncn([C@@H]2O[C@H](CO)[C@@H](O)[C@H]2O)n1 [ribavirin],curative effect activity,[1],49.3 ± 7.5%
same,EC50,[2],138 ± 4.2 mg/L
same,Kd,[3],223 ± 66.2 µM
